Assay results published in the array DNA melting data of Ke et al. (doi:10.1101/2024.01.08.574731).

Assays:
[1] = folding enthalpy; higher = less favourable; fluorescence melt of hairpins on a sequencing array, two-state fit; conditions: sodium 0.088 M
In short: (§1)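 Two-state fits, bootstrapped, provided melting temperature and folding enthalpy from Cy3 fluorescence normalised to pre-quench Cy3 and to control constructs. Library hairpins with annealed Cy3 and quencher oligos were imaged on a sequenced MiSeq flow cell in 50 mM Na-HEPES pH 8.0, 25 mM NaCl, at 2.5 °C intervals up to 60 °C. Four replicates were combined with inverse-variance weighting. A 9.35 °C upward shift was applied to fitted temperatures to match UV melts.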

[2] = melting temperature; fluorescence melt of hairpins on a sequencing array, two-state fit, raised by 9.35 °C to match UV melts; conditions: sodium 0.088 M
In short: as §1

Sequence | folding enthalpy [1] | Tm [2]
GAATACGGAAACGCATTC ((((.((....)).)))) | -29.8 kcal/mol | 36.8 °C
GGTTGACGAAAGTCCACC (((.(((....))).))) | -32 kcal/mol | 50.5 °C
GTGCGCGAAAGCGACCAC ((((((....)))..))) | -10.4 kcal/mol | 43.8 °C
GGTCCCGGAAACAGGACC (((((.(....).))))) | -28.6 kcal/mol | 49.7 °C
GACACTACGAAAGTAGTC (((..(((....)))))) | -10.3 kcal/mol | 32.4 °C
GATCACTAACGTGATC ((((((....)))))) | -33.1 kcal/mol | 54.9 °C
GGACTGCGAAAGCATTCC (((.(((....))).))) | -29.8 kcal/mol | 48.5 °C
GTGTCGGGAAACTGACGC (.(((.(....).))).) | -24.5 kcal/mol | 45.5 °C
GGTATCGGAAACGGTACC ((((.((....)).)))) | -40.6 kcal/mol | 51.6 °C
GCAGAGACGAAAGTCTGC (((..(((....)))))) | -19.6 kcal/mol | 51.7 °C
GCGAGAGGAAACTCCCGC (((.(((....))).))) | -35.5 kcal/mol | 48.5 °C
GCTCCAGGAAACTAGAGC ((((.((....)).)))) | -25.4 kcal/mol | 36.5 °C
CGCTCGGAAACGAACGCG ((((((....)))..))) | -19.4 kcal/mol | 44.8 °C
GATCGGCACCCCGATC ((((((....)))))) | -31.8 kcal/mol | 56.6 °C
GTATCCGAAAGGAGCTAC ((((((....)))..))) | -12.6 kcal/mol | 31.8 °C
GATCGTGTCTACGATC ((((((....)))))) | -38.3 kcal/mol | 59.8 °C
GAGATGGGAAACCATCTC (((((((....))))))) | -39.2 kcal/mol | 60.3 °C
GATCGGCCCACCGATC ((((((....)))))) | -41.5 kcal/mol | 58.2 °C
GTAGACGAAAGTCTAC ((((((....)))))) | -35.9 kcal/mol | 62 °C

Sequence | folding enthalpy [1] | Tm [2]
GGGTGAACGAAAGTTCCC (((..(((....)))))) | -14.9 kcal/mol | 50.1 °C
GGCGTAGGAAACTACACC ((.((((....)))).)) | -29.1 kcal/mol | 44.4 °C
GCGCCAACGAAAGTTCGC (((..(((....)))))) | -24.3 kcal/mol | 43.5 °C
GGCATCGAAAGATGTGCC ((((((....)))..))) | -17.8 kcal/mol | 46.4 °C
GCGCGGCGAAAGCCTCGC (((.(((....))).))) | -26.2 kcal/mol | 66.7 °C
GAGTTAGGAAACTGACTC ((((.((....)).)))) | -36.6 kcal/mol | 42.4 °C
GTGCCCGAAAGGGTCCAC ((((((....)))..))) | -10.3 kcal/mol | 41 °C
GGGAGAGGAAACCCTCCC (((((.(....).))))) | -28.6 kcal/mol | 47.6 °C
ATCCGGAAACGGAT (((((....))))) | -20.7 kcal/mol | 52.8 °C
GATCATTGATATGATC ((((((....)))))) | -28 kcal/mol | 45.5 °C
GCCCCTGGAAACAAGGGC ((((.((....)).)))) | -28.8 kcal/mol | 46.1 °C
GCCATCGAAAGATTTGGC ((((((....)))..))) | -24.1 kcal/mol | 41.3 °C
GGTCCTGGAAACAGGATC (.(((((....))))).) | -31.8 kcal/mol | 51 °C
GTTTGAGGAAACTCAAGC (.(((((....))))).) | -25.1 kcal/mol | 40.5 °C
GTGGTCCGAAAGGATCAC (((.(((....))).))) | -41.1 kcal/mol | 60.4 °C
GCACACGAAAGTGACTGC ((((((....)))..))) | -17.9 kcal/mol | 37.6 °C
GGAATCCGAAAGGAGTCC (((.(((....))).))) | -42.5 kcal/mol | 55.8 °C
GCAATTACGAAAGTATGC (((..(((....)))))) | -20.3 kcal/mol | 31.1 °C
GATCGACTTATCGATC ((((((....)))))) | -44.6 kcal/mol | 51 °C
